Calls of active or inactive are those of the source. No cut-off for these calls is given here.

The results in this text go back to ChEMBL document CHEMBL1157543, “Synthesis and biological evaluation of polysulfated oligosaccharide glycosides as inhibitors of angiogenesis and tumor growth” (J Med Chem, 2010).

Data set [1] in a line: Toxicity in rat aortic endothelium assessed as microvessel sprouts at 10 and 50 uM after 6 or 7 days. The data set is classed as tissue-based, Sprague-Dawley, Aorta. As to conditions: ex_vivo, 168 h. The essentials:
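Aortic ring viability check: on day 6 or 7, compound or medium was withdrawn and complete medium with VEGF (typically 10 ng/mL) was added for up to 7 more days. New microvessel sprouting was taken as a sign of viable tissue.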

For the next data set, the system named is HUVEC. Nature of the data set: Cytotoxicity against HUVEC. As to conditions: human. The data set is classed as cell-based.
The target in data set [2] is Fibroblast growth factor 2 (Homo sapiens, UniProt P09038). Description: Binding affinity to FGF2 by surface plasmon-based solution affinity assay. An outline of the steps: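 Surface plasmon resonance solution affinity assay on heparin-coated CM4 chips. FGF-2 binding run in HBS-EP containing 300 mM NaCl. Kd is the mean of at least duplicate measurements ± SD.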
Fibroblast growth factor 2, sequence (P09038 143-288 limits assumed): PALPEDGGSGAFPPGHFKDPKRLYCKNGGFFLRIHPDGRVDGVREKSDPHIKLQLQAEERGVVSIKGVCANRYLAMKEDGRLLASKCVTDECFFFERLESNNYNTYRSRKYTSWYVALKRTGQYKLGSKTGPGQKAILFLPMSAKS
Background: In SPR one partner is held on a chip, and binding of the other changes the refractive index at the surface.

For data set [3], the system named is Plasma. Description: Anticoagulant activity in human plasma assessed as activated partial thromboplastin time. It is filed as functional. An outline of the steps:
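Pooled normal human plasma spiked with compound in PBS at 0.1 mg/mL (methods give a 0–100 μg/mL range); APTT elevation measured. Normal range 26–36 s. Values are means of two determinations.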

Data set [4] addresses Fibroblast growth factor 1 (Homo sapiens, UniProt P05230). Description: Binding affinity to FGF1 by surface plasmon-based solution affinity assay. An outline of the steps: (§1)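 Surface plasmon resonance solution affinity assay on heparin-coated CM4 chips. Buffer: HBS-EP (10 mM HEPES pH 7.4, 150 mM NaCl, 3.0 mM EDTA, 0.005% polysorbate 20). Kd is the mean of at least duplicate measurements ± SD.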

Another data set relates to Aorta. Nature of the data set: Inhibition of angiogenesis in Sprague-Dawley rat aortic endothelium at 10 uM. The data set is classed as functional, tissue-based. The essentials: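 Sprague-Dawley rats (2–4 months old): bisected 1 mm thoracic aortic rings embedded in Matrigel in EBM-2 with 2% FCS, no heparin. Compound added in triplicate, medium replenished every 48 h. Microvessel sprouting scored semiquantitatively by two assessors up to day 8. One-way ANOVA with Dunnett's test.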

Data set [5] has as its system Plasma. Description: Anticoagulant activity in human plasma by heptest. The data set is classed as functional. An outline of the steps: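 Heptest clot assay. Plasma (centrifuged 1800g, 10 min, used within 30 min) incubated with compound 2 min at 37 °C. Factor Xa added, 2 min at 37 °C, then clotting started with Recalmix; read on a ball coagulometer. Normal range 13–20 s; means of two determinations.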

Another data set deals with T1, Heparanase (Homo sapiens, UniProt Q9Y251).
T1 sequence (Q9Y251 whole entry): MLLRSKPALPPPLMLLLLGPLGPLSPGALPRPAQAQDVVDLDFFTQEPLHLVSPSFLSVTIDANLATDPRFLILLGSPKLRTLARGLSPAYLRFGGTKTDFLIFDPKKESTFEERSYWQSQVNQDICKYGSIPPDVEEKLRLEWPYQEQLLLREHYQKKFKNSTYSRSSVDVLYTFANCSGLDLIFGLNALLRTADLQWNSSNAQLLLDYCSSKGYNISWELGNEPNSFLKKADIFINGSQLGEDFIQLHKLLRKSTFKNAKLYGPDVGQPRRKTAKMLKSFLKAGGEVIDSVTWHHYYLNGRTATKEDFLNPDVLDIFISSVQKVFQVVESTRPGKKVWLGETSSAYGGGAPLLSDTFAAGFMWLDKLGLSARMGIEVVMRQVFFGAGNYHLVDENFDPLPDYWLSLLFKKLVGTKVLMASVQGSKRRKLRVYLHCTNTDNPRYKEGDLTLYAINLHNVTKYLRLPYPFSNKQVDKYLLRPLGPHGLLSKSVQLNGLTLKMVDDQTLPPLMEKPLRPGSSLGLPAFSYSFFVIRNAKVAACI
Description: Inhibition of human recombinant heparanase. The essentials:
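Recombinant human heparanase assayed by ultrafiltration with 3H-labelled heparan sulfate as substrate (Km = 1.64 μM). Ki values with standard error were derived from inhibition response curves.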

Data set [6] deals with T2, Vascular endothelial growth factor A, long form (Homo sapiens, UniProt P15692).
T2 sequence (P15692 whole entry): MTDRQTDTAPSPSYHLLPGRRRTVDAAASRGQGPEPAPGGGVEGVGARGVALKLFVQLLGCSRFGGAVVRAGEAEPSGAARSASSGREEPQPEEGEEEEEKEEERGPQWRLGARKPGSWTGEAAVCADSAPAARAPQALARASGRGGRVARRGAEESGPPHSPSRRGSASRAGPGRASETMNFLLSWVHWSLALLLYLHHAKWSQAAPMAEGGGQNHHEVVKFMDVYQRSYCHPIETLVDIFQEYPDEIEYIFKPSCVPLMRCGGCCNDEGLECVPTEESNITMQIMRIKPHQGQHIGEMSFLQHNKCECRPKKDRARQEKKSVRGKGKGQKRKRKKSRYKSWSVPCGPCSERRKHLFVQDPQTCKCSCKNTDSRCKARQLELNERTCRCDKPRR
Description: Binding affinity to VEGF by surface plasmon-based solution affinity assay. An outline of the steps:
as §1

Fibroblast growth factor 1, sequence (P05230 whole entry): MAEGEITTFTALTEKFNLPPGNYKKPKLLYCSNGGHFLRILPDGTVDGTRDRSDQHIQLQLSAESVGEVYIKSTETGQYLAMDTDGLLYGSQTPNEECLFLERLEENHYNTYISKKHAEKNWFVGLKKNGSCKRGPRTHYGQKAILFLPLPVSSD

Take MUPARFOSTAT SODIUM: in data set [1], the Activity result is reported as “Toxic”. Besides, the LC50 with HUVEC is over 100000 nM.

Turning to `O=S(=O)([O-])OC[C@H]1O[C@H](OCc2ccccc2)[C@@H](O[C@H]2O[C@H](COS(=O)(=O)[O-])[C@@H](OS(=O)(=O)[O-])[C@H](O[C@H]3O[C@H](COS(=O)(=O)[O-])[C@@H](OS(=O)(=O)[O-])[C@H](O[C@H]4O[C@H](COS(=O)(=O)[O-])[C@@H](OS(=O)(=O)[O-])[C@H](O[C@H]5O[C@H](COS(=O)(=O)[O-])[C@@H](OS(=O)(=O)[O-])[C@H](OS(=O)(=O)[O-])[C@@H]5OS(=O)(=O)[O-])[C@@H]4OS(=O)(=O)[O-])[C@@H]3OS(=O)(=O)[O-])[C@@H]2OS(=O)(=O)[O-])[C@@H](OS(=O)(=O)[O-])[C@@H]1OS(=O)(=O)[O-].[Na+].[Na+].[Na+].[Na+].[Na+].[Na+].[Na+].[Na+].[Na+].[Na+].[Na+].[Na+].[Na+].[Na+].[Na+].[Na+]`, the Kd in data set [2] is 95 nM; in [4], 0.16 nM; in [6], 1.8 nM. In the data set on Plasma [3], the Time is reported as over 500 s. For the same compound, the Activity entry in [1] is on record as “Toxic”; in the data set with Plasma [5] it was over 500 s. For the same compound, the outcome in the data set with Aorta was Active. Moreover, the inhibitory constant (Ki) at Heparanase amounted to 370 nM. Further, the LC50 in the data set with HUVEC is over 100000 nM.

In the case of `O=S(=O)([O-])OC[C@H]1O[C@H](OCCCCCCCCn2cc(-c3cccc4ccccc34)nn2)[C@@H](O[C@H]2O[C@H](COS(=O)(=O)[O-])[C@@H](OS(=O)(=O)[O-])[C@H](O[C@H]3O[C@H](COS(=O)(=O)[O-])[C@@H](OS(=O)(=O)[O-])[C@H](O[C@H]4O[C@H](COS(=O)(=O)[O-])[C@@H](OS(=O)(=O)[O-])[C@H](O[C@H]5O[C@H](COS(=O)(=O)[O-])[C@@H](OS(=O)(=O)[O-])[C@H](OS(=O)(=O)[O-])[C@@H]5OS(=O)(=O)[O-])[C@@H]4OS(=O)(=O)[O-])[C@@H]3OS(=O)(=O)[O-])[C@@H]2OS(=O)(=O)[O-])[C@@H](OS(=O)(=O)[O-])[C@@H]1OS(=O)(=O)[O-].[Na+].[Na+].[Na+].[Na+].[Na+].[Na+].[Na+].[Na+].[Na+].[Na+].[Na+].[Na+].[Na+].[Na+].[Na+].[Na+]`, the Kd in [2] is 35 nM; in data set [4] it was 0.12 nM; in [6] it was 0.7 nM. In addition, the Time in the data set on Plasma [3] came to 89 s. Besides, in the data set on Plasma [5], the Activity is 20 s. In addition, the Ki on Heparanase came out at 360 nM. This compound also yielded an LC50 in the data set with HUVEC of over 100000 nM.

For `CCCCc1ccc(CO[C@H]2O[C@H](COS(=O)(=O)[O-])[C@@H](OS(=O)(=O)[O-])[C@H](OS(=O)(=O)[O-])[C@@H]2O[C@H]2O[C@H](COS(=O)(=O)[O-])[C@@H](OS(=O)(=O)[O-])[C@H](O[C@H]3O[C@H](COS(=O)(=O)[O-])[C@@H](OS(=O)(=O)[O-])[C@H](O[C@H]4O[C@H](COS(=O)(=O)[O-])[C@@H](OS(=O)(=O)[O-])[C@H](OS(=O)(=O)[O-])[C@@H]4OS(=O)(=O)[O-])[C@@H]3OS(=O)(=O)[O-])[C@@H]2OS(=O)(=O)[O-])cc1.[Na+].[Na+].[Na+].[Na+].[Na+].[Na+].[Na+].[Na+].[Na+].[Na+].[Na+].[Na+].[Na+]`, the dissociation constant Kd in data set [2] came out at 160 nM; in data set [4], 0.21 nM; in data set [6] it was 12 nM. The Time in the data set on Plasma [3] is recorded as 73.1 s. Moreover, the Activity in the data set on Plasma [5] amounted to 49.8 s. Moreover, the inhibition constant (Ki) on Heparanase worked out at 310 nM. In the data set on HUVEC, this compound returned an LC50 of over 100000 nM.

In the case of `O=S(=O)([O-])OC[C@H]1O[C@H](OCCCCCCCCn2cc(-c3ccccc3)nn2)[C@@H](O[C@H]2O[C@H](COS(=O)(=O)[O-])[C@@H](OS(=O)(=O)[O-])[C@H](O[C@H]3O[C@H](COS(=O)(=O)[O-])[C@@H](OS(=O)(=O)[O-])[C@H](O[C@H]4O[C@H](COS(=O)(=O)[O-])[C@@H](OS(=O)(=O)[O-])[C@H](OS(=O)(=O)[O-])[C@@H]4OS(=O)(=O)[O-])[C@@H]3OS(=O)(=O)[O-])[C@@H]2OS(=O)(=O)[O-])[C@@H](OS(=O)(=O)[O-])[C@@H]1OS(=O)(=O)[O-].[Na+].[Na+].[Na+].[Na+].[Na+].[Na+].[Na+].[Na+].[Na+].[Na+].[Na+].[Na+].[Na+]`, the dissociation constant Kd turned out to be 140 nM in data set [2], 0.28 nM in [4] and 10.4 nM in [6]. Also, the Time in the data set on Plasma [3] is recorded as 53 s. Also, the Activity entry is given as “Toxic” in [1] and 24.4 s in the data set with Plasma [5]. The Ki at Heparanase stood at 310 nM. This compound came in with an LC50 in the data set on HUVEC of over 100000 nM.

For `O=S(=O)([O-])OC[C@H]1O[C@H](OCCCCCCCCn2cc(-c3cccc4ccccc34)nn2)[C@@H](O[C@H]2O[C@H](COS(=O)(=O)[O-])[C@@H](OS(=O)(=O)[O-])[C@H](O[C@H]3O[C@H](COS(=O)(=O)[O-])[C@@H](OS(=O)(=O)[O-])[C@H](O[C@H]4O[C@H](COS(=O)(=O)[O-])[C@@H](OS(=O)(=O)[O-])[C@H](OS(=O)(=O)[O-])[C@@H]4OS(=O)(=O)[O-])[C@@H]3OS(=O)(=O)[O-])[C@@H]2OS(=O)(=O)[O-])[C@@H](OS(=O)(=O)[O-])[C@@H]1OS(=O)(=O)[O-].[Na+].[Na+].[Na+].[Na+].[Na+].[Na+].[Na+].[Na+].[Na+].[Na+].[Na+].[Na+].[Na+]`, the dissociation constant Kd in data set [2] is 110 nM; in [4], 0.19 nM; in data set [6] it was 7.1 nM. Also, the Time in the data set on Plasma [3] turned out to be 59.5 s. The Activity in the data set on Plasma [5] is reported as 28.8 s. On Heparanase, the Ki turned out to be 270 nM. This compound gave an LC50 in the data set on HUVEC of over 100000 nM.

For the compound `O=S(=O)([O-])OC[C@H]1O[C@H](OCCCCCCCCn2cc(-c3ccccc3)nn2)[C@@H](O[C@H]2O[C@H](COS(=O)(=O)[O-])[C@@H](OS(=O)(=O)[O-])[C@H](O[C@H]3O[C@H](COS(=O)(=O)[O-])[C@@H](OS(=O)(=O)[O-])[C@H](O[C@H]4O[C@H](COS(=O)(=O)[O-])[C@@H](OS(=O)(=O)[O-])[C@H](O[C@H]5O[C@H](COS(=O)(=O)[O-])[C@@H](OS(=O)(=O)[O-])[C@H](OS(=O)(=O)[O-])[C@@H]5OS(=O)(=O)[O-])[C@@H]4OS(=O)(=O)[O-])[C@@H]3OS(=O)(=O)[O-])[C@@H]2OS(=O)(=O)[O-])[C@@H](OS(=O)(=O)[O-])[C@@H]1OS(=O)(=O)[O-].[Na+].[Na+].[Na+].[Na+].[Na+].[Na+].[Na+].[Na+].[Na+].[Na+].[Na+].[Na+].[Na+].[Na+].[Na+].[Na+]`, the dissociation constant (Kd) in data set [2] worked out at 43 nM; in [4] it was 0.16 nM; in data set [6], 0.62 nM. For the same compound, the Time in the data set with Plasma [3] worked out at 96.9 s. In the data set on Plasma [5], this compound yielded an Activity of 38.4 s. At Heparanase, the inhibitory constant (Ki) was 420 nM. In the data set with HUVEC, the LC50 was over 100000 nM.

A word on the LC50: it is the concentration lethal to half of the exposed cells or organisms. One may read the Kd as the concentration at which binding is half-saturated. A higher Kd goes with weaker binding. By Ki is commonly meant the dissociation constant of the complex between target and ligand, obtained from inhibition or displacement.
